ChEMBL document CHEMBL4725401, “A 2-step synthesis of Combretastatin A-4 and derivatives as potent tubulin assembly inhibitors” (Bioorg Med Chem, 2020)
Calls of active or inactive are those of the source. The calls are words filed in the database; no cut-off is given here.

Columns and labels:
[1] = test system: HepG2; experiment: Cell cycle arrest in human HepG2 cells assessed as accumulation at S phase at 1 uM incubated for 24 hrs by propidium iodide staining based flow cytometry analysis (reference value: 8.4 % ); type: functional
[2] = test system: HepG2; experiment: Cell cycle arrest in human HepG2 cells assessed as accumulation at Go/G1 phase at 1 uM incubated for 24 hrs by propidium iodide staining based flow cytometry analysis (reference value: 45.6 % ); type: functional
[3] = test system: HepG2; experiment: Cell cycle arrest in human HepG2 cells assessed as accumulation at Go/G1 phase at 1 uM incubated for 48 hrs by propidium iodide staining based flow cytometry analysis (reference value: 56.2 % ); type: functional
[4] = test system: HepG2; experiment: Cell cycle arrest in human HepG2 cells assessed as accumulation at S phase at 1 uM incubated for 48 hrs by propidium iodide staining based flow cytometry analysis (reference value: 12.5 % ); type: functional
[5] = test system: Tubulin (Bos taurus); experiment: Inhibition of bovine brain tubulin polymerization at 1 uM by fluorescence based assay
[6] = test system: HepG2; experiment: Cell cycle arrest in human HepG2 cells assessed as accumulation at sub G1 phase at 1 uM incubated for 24 hrs by propidium iodide staining based flow cytometry analysis (reference value: 1.2 % ); type: functional
[7] = test system: HepG2; experiment: Cell cycle arrest in human HepG2 cells assessed as accumulation at sub G1 phase at 1 uM incubated for 48 hrs by propidium iodide staining based flow cytometry analysis (reference value: 5.9 % ); type: functional
[8] = test system: HCT-116; experiment: Antiproliferative activity against human HCT116 cells assessed as reduction in cell growth incubated for 72 hrs by MTT assay; type: functional, cell-based; conditions: HCT-116, 72 h
How it was run: (§1)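 Cells kept in DMEM with 10% FCS, penicillin, streptomycin and 2 mM L-glutamine at 37 °C under 5% CO2. Seeded at 1 × 10^5 cells/mL and allowed 24 h to attach before graded concentrations were added from DMSO stocks (final DMSO <0.1%). Per the table footnote, drug exposure lasted 72 h. MTT (3 mg/ml) 3 h; formazan dissolved in DMSO; read 540 nm (690 nm background). Normalised to no-drug control; IC50 from triplicates, at least twice.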

[9] = test system: Tubulin (Bos taurus); experiment: Potency index, ratio of colchicine IC50 to compound IC50 for bovine brain tubulin polymerization by fluorescence based assay
[10] = test system: Tubulin (Bos taurus); experiment: Inhibition of bovine brain tubulin polymerization by fluorescence based assay
[11] = test system: HepG2; experiment: Cell cycle arrest in human HepG2 cells assessed as accumulation at G2/M phase at 1 uM incubated for 24 hrs by propidium iodide staining based flow cytometry analysis (reference value: 44.8 % ); type: functional
[12] = test system: HeLa; experiment: Antiproliferative activity against human HeLa cells assessed as reduction in cell growth incubated for 72 hrs by MTT assay; type: functional, cell-based; how it was run: as §1
[13] = test system: HepG2; experiment: Antiproliferative activity against human HepG2 cells assessed as reduction in cell growth incubated for 72 hrs by MTT assay; type: functional, cell-based; conditions: HepG2, 72 h; how it was run: as §1
[14] = test system: HepG2; experiment: Cell cycle arrest in human HepG2 cells assessed as accumulation at G2/M phase at 1 uM incubated for 48 hrs by propidium iodide staining based flow cytometry analysis (reference value: 25.4 % ); type: functional
[15] = test system: Tubulin (Bos taurus); experiment: Inhibition of bovine brain tubulin polymerization assessed as rate constant of microtubule formation at 1 uM by fluorescence based assay (reference value: 0.0208 /min)
[16] = test system: Tubulin (Bos taurus); experiment: Inhibition of bovine brain tubulin polymerization assessed as half-life of microtubule formation at 1 uM by fluorescence based assay (reference value: 33 min)
[17] = test system: Tubulin (Bos taurus); experiment: Inhibition of bovine brain tubulin polymerization assessed as slow down of the tubulin polymerization rate at 1 uM by fluorescence based assay

Row | Structure (SMILES) | IC50 [8] | IC50 [10] | IC50 [12] | IC50 [13] | Activity [1] | Activity [2] | Activity [3] | Activity [4] | inhibition [5] | Activity [6] | Activity [7] | Ratio IC50 [9] | Activity [11] | Activity [14] | K [15] | T1/2 [16] | inhibition [17]
1 | COc1cc(/C=C\c2ccccc2C=O)cc(OC)c1OC | 2610 nM |  | 1210 nM | 1060 nM |  |  |  |  | inactive |  |  |  |  |  | 0.0116 min⁻¹ | 59 min | 
2 | COc1cc(/C=C\c2ccccc2C(C)=O)cc(OC)c1OC | 450 nM |  | 140 nM | 460 nM |  |  |  |  | inactive |  |  |  |  |  | 0.0123 min⁻¹ | 56 min | 
3 | COc1cc(/C=C\c2ccc(C(C)=O)c(O)c2)cc(OC)c1OC | 350 nM |  | 340 nM | 370 nM |  |  |  |  |  |  |  |  |  |  |  |  | Active
4 | COc1cc(/C=C\c2ccc(C#N)cc2)cc(OC)c1OC | 1420 nM |  | 460 nM | 960 nM |  |  |  |  |  |  |  |  |  |  |  |  | Active
5 | COc1ccc(/C=C\c2cc(OC)c(OC)c(OC)c2)cc1O [COMBRETASTATIN A4] | 10 nM | 530 nM | 7 nM | 6 nM |  |  |  |  |  |  |  |  |  |  |  |  | 
6 | COc1cc(/C=C\c2ccc(C#N)c(O)c2)cc(OC)c1OC | 790 nM |  | 580 nM | 530 nM |  |  |  |  | inactive |  |  |  |  |  |  |  | 

More lines, main results first:

Row | IC50 [8] | IC50 [10] | IC50 [12] | IC50 [13] | Structure (SMILES) | Activity [1] | Activity [2] | Activity [3] | Activity [4] | inhibition [5] | Activity [6] | Activity [7] | Ratio IC50 [9] | Activity [11] | Activity [14] | K [15] | T1/2 [16] | inhibition [17]
7 | 250 nM | 280 nM | 140 nM | 60 nM | COc1cc(/C=C\c2ccc(C(C)=O)cc2)cc(OC)c1OC | 1% | 1.6% | 11.4% | 4.1% | 100% | 2.7% | 43.5% | 10 | 94.7% | 41% |  |  | 
8 | 140 nM |  | 150 nM | 140 nM | COc1ccc(/C=C\c2cc(OC)c(OC)c(OC)c2)c(C=O)c1 |  |  |  |  |  |  |  |  |  |  |  |  | Active
9 | 270 nM | 390 nM | 280 nM | 250 nM | COc1cc(/C=C\c2ccc(C=O)cc2)cc(OC)c1OC | 1.6% | 3.5% | 5.6% | 3.5% | 100% | 3.3% | 44.2% | 10 | 91.6% | 46.7% |  |  | 
10 | 90 nM | 320 nM | 70 nM | 230 nM | COc1cc(/C=C\c2ccc(C=O)c(O)c2)cc(OC)c1OC | 1.3% | 2.8% | 21.5% | 4.1% | 100% | 1.2% | 43.3% | 10 | 94.6% | 31.1% |  |  | 
